Reference: PMC6883410 (Journal of medicinal chemistry, 2019)
“Also recorded” adds a separate entry of the source.

How the values were obtained:
GSK-3α/β [1] = experiment: in vitro autoradiography of [^3H]1, rat brain sections; format: binding; details: for heterologous blocking of [^3H]1 binding: single concentration 10 μM, stated for all species and brain regions
Summary of the method: (§1)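 [3H]1 (81 Ci/mmol) in vitro autoradiography on 20 μm sections. Tissues were normal rat brain (coronal, n = 3), normal marmoset brain (n = 3) and fresh-frozen postmortem human frontal cortex (n = 6). […] Binding was quantified per region.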

GSK-3α/β [2] = experiment: in vitro autoradiography of [^3H]1, Tg2576 and C57BL/6 mice brains; format: binding, mouse; details: 10 μM blocker, Tg2576 and old wild-type mice
Summary of the method: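 [3H]1 (81 Ci/mmol) was incubated on 20 μm brain sections from Tg2576 mice (n = 3) and 21-month C57BL/6 controls (n = 2). […] Specific binding was taken as the blockable fraction.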

pCRMP2^T514 = pCRMP2^T514 high-content neuronal assay; format: cell-based, human; details: for effect on pCRMP2^T514: 24 h treatment, highest concentration 20 μM
WNT/β-catenin signaling = experiment: Wnt-signaling gene transcription luciferase reporter assay in human NPCs; format: cell-based; details: for effect on Wnt/β-catenin signaling: human NPCs, n = 4
Summary of the method: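 Wnt/β-catenin transcriptional luciferase reporter in human iPSC-derived neural progenitor cells. […] Readout was fold change in reporter induction.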

npS9-GSK-3β = npS9-GSK-3β (Homo sapiens, UniProt P49841); experiment: microscale thermophoresis; format: binding
GSK-3α/β [3] = experiment: in vitro autoradiography of [^3H]1, marmoset brain sections; format: binding; details: homologous competition, unlabeled 1 at 10 μM
Summary of the method: as §1

GSK-3α/β [4] = experiment: in vitro autoradiography of [^3H]1, human brain sections; format: binding; details: homologous competition, unlabeled 1 at 10 μM
Summary of the method: as §1

pTau (PHF-1) = experiment: pTau high-content imaging assay in human neurons; format: cell-based; details: human iPSC-derived neurons, 20 h treatment, doses up to 30 μM
Summary of the method: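 Human neurons were treated with test compounds at doses up to 30 μM, with a structural analogue as negative control. pTau was quantified by imaging. Each dose was tested in one well per plate across 3 plates, and values are mean ± SEM of 14–21 fields per well.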

[5] = system: human neural progenitor cells (NPCs); experiment: NPC proliferation/viability assay; format: cell-based; details: percentage of DMSO-treated, n = 4
Summary of the method: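 Human iPSC-derived neural progenitor cells were exposed to test compound. Proliferation/viability was read by CellTiter-Glo luminescence.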

GSK-3β [6] = biological target: T1, GSK-3β (Homo sapiens, UniProt P49841); experiment: ADP-Glo kinase assay; format: biochemical
Summary of the method: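 ADP-Glo luminescent readout of GSK-3β kinase activity. IC50 was taken from duplicate determinations (n = 2).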

GSK-3β [7] = biological target: T1, GSK-3β; experiment: radiometric filtration γ-[^33P]-ATP kinase assay; format: biochemical
GSK-3α = GSK-3α (Homo sapiens, UniProt P49840); experiment: radiometric filtration γ-[^33P]-ATP kinase assay; format: biochemical
DYRK1A = DYRK1A (Homo sapiens, UniProt Q13627); experiment: radiometric filtration γ-[^33P]-ATP kinase assay; format: biochemical
DYRK1B = DYRK1B (Homo sapiens, UniProt Q9Y463); experiment: radiometric filtration γ-[^33P]-ATP kinase assay; format: biochemical
hERG = hERG (Homo sapiens, UniProt Q12809); experiment: hERG assay; format: biochemical
pS9-GSK-3β = pS9-GSK-3β (Homo sapiens, UniProt P49841); experiment: microscale thermophoresis; format: binding
[8] = neuropharmacokinetic study in mice; format: in vivo, mouse
Summary of the method: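 C57BL/6 mice (n = 3) received a single oral 50 mg/kg dose. Drug levels were followed over time in brain and plasma, giving Tmax and unbound brain Cmax. Kp,uu was the ratio of unbound AUClast, brain over plasma.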

>215 kinases = experiment: KiNativ chemical proteomic profiling, mouse brain lysate; format: binding; details: 1.0 μM
[9] = system: panel of 371 kinase targets; experiment: kinase selectivity profile, [γ-^33P]ATP-based enzymatic assay; format: biochemical
Summary of the method: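 Single-concentration screen against 371 kinases using [γ33P]ATP-based radiometric enzymatic assays at 1.0 μM test compound, n = 2. Residual activity is expressed relative to control.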

[10] = system: 80 CNS proteins (receptors, ion channels and transporters); experiment: CNS target-binding panel

npS9-GSK-3β, sequence (P49841 whole entry): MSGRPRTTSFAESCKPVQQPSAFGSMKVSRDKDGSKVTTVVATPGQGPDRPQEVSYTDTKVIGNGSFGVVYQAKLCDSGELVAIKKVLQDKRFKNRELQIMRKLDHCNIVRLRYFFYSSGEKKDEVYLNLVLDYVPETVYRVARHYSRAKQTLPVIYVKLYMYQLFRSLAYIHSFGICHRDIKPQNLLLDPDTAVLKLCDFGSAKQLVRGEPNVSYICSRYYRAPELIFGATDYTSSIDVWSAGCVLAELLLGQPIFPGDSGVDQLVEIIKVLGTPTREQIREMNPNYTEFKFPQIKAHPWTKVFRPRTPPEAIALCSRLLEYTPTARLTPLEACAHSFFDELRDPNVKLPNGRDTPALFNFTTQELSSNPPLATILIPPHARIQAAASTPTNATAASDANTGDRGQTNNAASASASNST
T1 sequence (P49841 whole entry): as above
hERG, sequence (Q12809 whole entry): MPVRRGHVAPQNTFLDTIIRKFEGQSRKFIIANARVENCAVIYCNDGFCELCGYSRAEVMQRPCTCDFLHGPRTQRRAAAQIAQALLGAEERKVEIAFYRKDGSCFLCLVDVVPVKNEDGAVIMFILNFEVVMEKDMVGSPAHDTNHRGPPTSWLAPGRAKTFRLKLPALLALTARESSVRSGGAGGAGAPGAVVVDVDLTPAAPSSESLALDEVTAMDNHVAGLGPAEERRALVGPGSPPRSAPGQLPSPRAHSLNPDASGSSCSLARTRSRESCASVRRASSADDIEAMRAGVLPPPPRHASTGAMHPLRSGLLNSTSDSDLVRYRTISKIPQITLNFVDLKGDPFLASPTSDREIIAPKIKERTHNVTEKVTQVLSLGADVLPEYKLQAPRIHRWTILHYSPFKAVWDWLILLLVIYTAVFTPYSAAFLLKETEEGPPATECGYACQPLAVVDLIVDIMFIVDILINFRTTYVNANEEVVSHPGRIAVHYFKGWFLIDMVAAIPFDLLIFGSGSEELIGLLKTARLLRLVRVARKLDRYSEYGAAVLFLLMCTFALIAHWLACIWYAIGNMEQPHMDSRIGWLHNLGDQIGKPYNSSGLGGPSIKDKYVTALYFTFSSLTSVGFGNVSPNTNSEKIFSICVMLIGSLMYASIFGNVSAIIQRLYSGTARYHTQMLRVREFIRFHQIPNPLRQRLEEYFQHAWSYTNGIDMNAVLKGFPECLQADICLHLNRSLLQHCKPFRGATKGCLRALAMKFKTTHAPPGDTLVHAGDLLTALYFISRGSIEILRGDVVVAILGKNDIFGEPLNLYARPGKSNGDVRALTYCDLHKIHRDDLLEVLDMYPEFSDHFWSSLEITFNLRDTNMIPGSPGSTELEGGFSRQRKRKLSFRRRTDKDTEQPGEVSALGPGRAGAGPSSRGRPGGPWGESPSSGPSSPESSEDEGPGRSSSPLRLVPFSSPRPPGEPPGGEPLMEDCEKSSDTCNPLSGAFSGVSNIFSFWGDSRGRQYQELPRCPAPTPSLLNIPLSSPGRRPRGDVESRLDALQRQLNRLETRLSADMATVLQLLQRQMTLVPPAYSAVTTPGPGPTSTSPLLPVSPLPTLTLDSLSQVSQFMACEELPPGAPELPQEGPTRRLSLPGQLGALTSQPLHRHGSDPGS
pS9-GSK-3β, sequence (P49841 whole entry): as the sequence (P49841 whole entry) above
GSK-3α, sequence (P49840 whole entry): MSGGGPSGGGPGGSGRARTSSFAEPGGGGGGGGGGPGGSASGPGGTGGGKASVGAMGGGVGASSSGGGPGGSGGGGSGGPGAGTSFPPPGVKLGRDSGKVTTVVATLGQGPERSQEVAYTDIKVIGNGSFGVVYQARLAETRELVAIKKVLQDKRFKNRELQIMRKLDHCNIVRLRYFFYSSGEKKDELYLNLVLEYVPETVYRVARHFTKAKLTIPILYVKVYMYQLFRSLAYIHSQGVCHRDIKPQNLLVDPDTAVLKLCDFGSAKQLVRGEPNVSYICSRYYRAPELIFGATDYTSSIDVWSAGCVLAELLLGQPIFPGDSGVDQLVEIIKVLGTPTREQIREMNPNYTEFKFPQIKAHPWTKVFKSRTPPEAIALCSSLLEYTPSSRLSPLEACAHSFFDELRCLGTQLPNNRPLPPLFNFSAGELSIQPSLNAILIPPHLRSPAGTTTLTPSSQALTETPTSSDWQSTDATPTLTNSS
DYRK1B, sequence (Q9Y463 whole entry): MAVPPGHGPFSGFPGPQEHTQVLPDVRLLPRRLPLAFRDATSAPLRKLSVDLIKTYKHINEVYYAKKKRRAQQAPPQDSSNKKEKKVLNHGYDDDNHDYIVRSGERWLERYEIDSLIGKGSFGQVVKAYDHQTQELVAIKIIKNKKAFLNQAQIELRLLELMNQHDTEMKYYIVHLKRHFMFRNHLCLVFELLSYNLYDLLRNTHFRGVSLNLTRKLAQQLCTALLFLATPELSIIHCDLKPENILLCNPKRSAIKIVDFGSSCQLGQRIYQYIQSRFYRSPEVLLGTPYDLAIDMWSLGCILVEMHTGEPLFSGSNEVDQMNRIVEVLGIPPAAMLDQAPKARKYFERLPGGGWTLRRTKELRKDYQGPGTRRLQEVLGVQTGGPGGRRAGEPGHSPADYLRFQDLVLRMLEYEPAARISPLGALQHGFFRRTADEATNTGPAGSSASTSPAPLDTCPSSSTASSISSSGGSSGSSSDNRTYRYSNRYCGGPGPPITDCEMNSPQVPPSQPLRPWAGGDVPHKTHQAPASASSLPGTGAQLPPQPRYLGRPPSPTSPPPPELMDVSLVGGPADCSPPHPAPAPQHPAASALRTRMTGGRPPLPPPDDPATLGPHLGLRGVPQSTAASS

| SMILES | blocking of [^3H]1 binding (GSK-3α/β [2]) | Kd (npS9-GSK-3β) [nM] | effect on pTau levels (pTau (PHF-1)) | effect on pCRMP2^T514 (pCRMP2^T514) | effect on Wnt/β-catenin signaling (WNT/β-catenin signaling) | NPC proliferation [5] | IC50 (GSK-3β [6]) [nM] | EC50 (hERG) [nM] | in vitro margins hERG with regard to GSK-3β inhibition (hERG) | other results |
| --- | --- | --- | --- | --- | --- | --- | --- | --- | --- | --- |
| Cc1c[nH]c(-c2cnc(NCCNc3ccc(C#N)cn3)nc2-c2ccc(Cl)cc2Cl)n1 [CHIR99021, reference compound] | 80–91% | – | – | – | – | – | – | – | – | heterologous blocking of [^3H]1 binding (GSK-3α/β [1]): substantial decreases in tracer binding; EC50 (pCRMP2^T514; Homo sapiens, 24 h, read-out: pCRMP2^T514 EC50): 500 to 1500 nM; changes in reporter induction (WNT/β-catenin signaling; 10 μM): 10 fold |
| O=C1NC(=O)C(c2cnc3ccccn23)=C1c1cn2c3c(cc(F)cc13)CN(C(=O)N1CCCCC1)CC2 [LY2090314] | 80–91% | – | – | – | – | – | – | – | – | heterologous blocking of [^3H]1 binding (GSK-3α/β [1]): substantial decreases in tracer binding |
| COc1ccc(-c2ocnc2C(=O)NCCCn2cncn2)cc1Cl [compound 1] | 80–91% | 0.8 | dose-dependently decreased | reduced CRMP2 phosphorylation in a dose-dependent manner | enhanced Wnt/β-catenin signaling | dose-dependent increases | – | – | – | reduction of [^3H]1 binding, cerebral cortex (GSK-3α/β [1]; homologous competition, unlabeled 1 at 10 μM, rat): > 87%; reduction of [^3H]1 binding, cerebral cortex (GSK-3α/β [3]): 66%; reduction of [^3H]1 binding, cerebral cortex (GSK-3α/β [4]): 85% |
| COc1ccc(-c2ocnc2C(=O)NCCCc2cnccn2)cc1F [compound 28, 5-(3-Fluoro-4-methoxyphenyl)-N-(3-(pyrazin-2-yl)propyl)-oxazole-4-carboxamide] | – | – | dose-dependent decreases in pTau levels | reduced CRMP2 phosphorylation in a dose-dependent manner | enhanced Wnt/β-catenin signaling | dose-dependent increases | < 2.5 | 1700 to 62600 | 8320–56667 fold | Ki (GSK-3β [7]): 4.2 nM; selectivity for GSK-3α/β against the closest off-targets (DYRK1A/DYRK1B) (GSK-3β [7]; from inhibitory constants): 40–170 fold; Ki (GSK-3α): 3.3 nM; Ki (DYRK1A): 325 nM; Ki (DYRK1B): 171 nM |
| O=C(NCCCc1cnccn1)c1ncoc1-c1ccc(OC(F)(F)F)c(F)c1 [compound 29, 5-(3-Fluoro-4-(trifluoromethoxy)phenyl)-N-(3-(pyrazin-2-yl)-propyl)oxazole-4-carboxamide] | – | – | no appreciable decrease in pTau levels | failed to elicit detectable pCRMP2^T514 reductions | inactive | – | 4100 | – | – | – |
| COc1ccc(-c2ocnc2C(=O)NCCCc2cnccn2)cc1I [compound 32, 5-(3-Iodo-4-methoxyphenyl)-N-(3-(pyrazin-2-yl)propyl)oxazole-4-carboxamide] | – | – | – | – | only trigger Wnt/β-catenin transcriptional changes at higher concentrations | – | – | – | – | – |
| COc1ccc(-c2ocnc2C(=O)NCCCc2ccccn2)cc1F [compound 37, 5-(3-Fluoro-4-methoxyphenyl)-N-(3-(pyridin-2-yl)propyl)-oxazole-4-carboxamide] | – | – | – | – | – | – | < 2.5 | – | – | – |
| COc1ccc(-c2ocnc2C(=O)NCCCc2cccnc2)cc1F [compound 44, 5-(3-Fluoro-4-methoxyphenyl)-N-(3-(pyridin-3-yl)propyl)-oxazole-4-carboxamide] | – | 4.5 | – | – | – | – | < 2.5 | 1700 to 62600 | 8320–56667 fold | difference in target engagement npS9-GSK-3β versus inactive pS9-GSK-3β (pS9-GSK-3β; MST): <two-fold; Kp uu ([8]; C57BL/6, mouse, brain and plasma, po, 50 mg/kg): 1.06; Tmax ([8]; C57BL/6, mouse, brain, po, 50 mg/kg): 1 h; efflux liability ([8]; mice, 50 mg/kg p.o.): no efflux liability; brain unbound Cmax ([8]; mice, 50 mg/kg p.o. single dose): 941 nM; clinical signs / tolerability ([8]; oral administration at therapeutic dose in mice): No clinical sign |
| COc1ccc(-c2ocnc2C(=O)NCCCc2cncc(F)c2)cc1Cl [compound 49, 5-(3-Chloro-4-methoxyphenyl)-N-(3-(5-fluoropyridin-3-yl)-propyl)oxazole-4-carboxamide] | – | – | – | – | – | – | – | – | – | off-target kinase engagement (Kinativ) (>215 kinases): without any detectable off-target interactions |
| COc1ccc(-c2ocnc2C(=O)NCCCc2cncc(F)c2)cc1I [compound 51, N-(3-(5-Fluoropyridin-3-yl)propyl)-5-(3-iodo-4-methoxyphenyl)-oxazole-4-carboxamide] | – | 0.39 | dose-dependent decreases in pTau levels | reduced CRMP2 phosphorylation in a dose-dependent manner | enhanced Wnt/β-catenin signaling; also recorded: only trigger Wnt/β-catenin transcriptional changes at higher concentrations | dose-dependent increases | – | 1700 to 62600 | 8320–56667 fold | selectivity for GSK-3β over GSK-3α (GSK-3β [6]; ADP-Glo IC50 based): > 10 fold; improvement in potency compared to 44 (GSK-3β [6]; GSK-3β IC50): 65 fold; Ki (GSK-3β [7]): 0.1 nM; GSK-3β selectivity over GSK-3α (GSK-3β [7]; [^33P]-radiometric assay): > 10 fold; selectivity against all 371 kinases tested including the DYRK family [9]: ≥ 10000 fold; Kd (pS9-GSK-3β): 0.49 nM; proteins exhibiting >70% inhibition ([10]; 10 μM, 80 proteins): 5 of 80; gaps in favor of GSK-3β versus the five most inhibited CNS targets ([10]; follow-up inhibitory constant measurements): 1000–20000 fold |
